Source: paper PMC5515376 (Nature, 2016)
Entries after “also recorded” stand apart in the source; their conditions may differ. Read-outs that look alike come from different tables or passages of the source. Marks after values point to notes of the source that are not given here.

Columns and labels:
P. falciparum Dd2 [1] = assay: In vitro P. falciparum blood-stage growth inhibition assay; format: cell-based, Plasmodium falciparum
[2] = system: P. falciparum 3D7 stage IV–V gametocytes; assay: In vitro transmission-blocking assay; format: cell-based, Plasmodium falciparum; conditions: P. falciparum (3D7), Gametocyte (IV-V)
Method in brief: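 3D7 cultures were treated 3 days with 50 mM N-acetyl-D-glucosamine to remove asexual parasites. Stage IV–V gametocytes were then isolated on a discontinuous Percoll gradient. Gametocytes (1.0 × 10^5 per well) were incubated with compound for 72 h. Viability was measured by CellTiter-Glo luminescence.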

[3] = system: P. falciparum (NF54) stage V gametocytes; assay: P. falciparum standard membrane feeding assay; format: cell-based, Plasmodium falciparum
[4] = system: P. falciparum (NF54) liver stage; assay: In vitro P. falciparum liver-stage assay; format: cell-based, Plasmodium falciparum
[5] = system: P. berghei (ANKA) liver stage; assay: In vitro P. berghei liver-stage assay; format: cell-based, Plasmodium berghei; conditions: P. berghei (ANKA), Liver stage
Method in brief: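 HepG2 cells (~17,500 per well, in duplicate) were cultured 18–24 h, then the medium was exchanged and compound added. After 1 h, 4,000 P. berghei ANKA GFP–luc sporozoites per well were added, freshly dissected from A. stephensi mosquitoes. Plates were spun 10 min at 1,000 r.p.m. and incubated 48 h at 37 °C. Parasite load was read by Bright-Glo luminescence.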

Solubility assay in PBS = format: physicochemical; conditions: PBS pH 7.4 with 1% DMSO
Method in brief: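 Compound was prepared at 100 µM in triplicate, both in 100% DMSO and in PBS pH 7.4 with 1% DMSO. Samples were shaken at 750 r.p.m. for 18 h at room temperature. Analysis was by UPLC–MS with single-ion detection. PBS response was fitted to a two-point calibration built from the DMSO samples.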

[6] = Plasma protein binding assay; format: in vitro ADME
Method in brief: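 Binding was measured by equilibrium dialysis in a RED device. Compound at 5 µM, in duplicate, was placed in mouse plasma (0.95% acetonitrile, 0.05% DMSO) against PBS pH 7.4. Incubation was 5 h at 37 °C with 350 r.p.m. orbital shaking. Both sides were analysed by UPLC–MS with single-ion detection.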

[7] = Metabolic stability assay, mouse liver microsomes; format: in vitro ADME
Method in brief: (§1)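 Liver microsomes (0.2 mg ml−1) were incubated with compound (0.5 and 5 µM) plus NADPH for 0, 10 and 90 min. Human microsomes or mouse CD-1 microsomes were used, as named in each line. Compound depletion was measured by LC–MS/MS and used to estimate Km, Vmax and half-life.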

[8] = Metabolic stability assay, human liver microsomes; format: in vitro ADME
Method in brief: as §1

HepG2 cell line = assay: Mammalian cell cytotoxicity assay; format: cell-based, human; conditions: read-out: HepG2 CC50; 72 h
Method in brief: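 HepG2, A549 or HEK293 cells were grown in DMEM with 10% FBS and 1% antibiotic–antimycotic and tested mycoplasma-free. Cells (1 × 10^6) were seeded one day before treatment. They were exposed to ascending compound doses for 72 h, and viability was read by CellTiter-Glo.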

hERG channel = hERG channel (Homo sapiens, UniProt Q12809); assay: hERG channel inhibition assay; format: cell-based; conditions: read-out: hERG IC50; IKr
Method in brief: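 hERG current was measured in hERG-expressing cell lines by automated patch clamp (QPatch-HTX).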

[9] = Mouse pharmacokinetics assay; format: in vivo; conditions: CD-1 mice
Method in brief: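 Female CD-1 mice received single intravenous and oral doses. Parameters were estimated by non-compartmental analysis.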

[10] = Pharmacokinetics in P. falciparum 3D7^HLH/BRD-infected NSG mice; format: in vivo, mouse; conditions: for AUC: huRBC NSG mice; for AUC0-inf / Cmax / MRT0-inf / Tmax / AUC0-t: infected NSG mice; for AUC0-t: t = 24 h
[11] = system: P. falciparum 3D7^HLH/BRD blood-stage parasites; assay: In vivo P. falciparum blood-stage assay; design: species or system Plasmodium falciparum; conditions: huRBC NSG mice
[12] = system: P. falciparum (NF54HT-GFP-luc) sporozoites; assay: In vivo P. falciparum liver-stage assay; design: species or system Plasmodium falciparum
[13] = system: P. berghei (ANKA GFP-luc); assay: In vivo P. berghei transmission-stage assay; design: species or system Plasmodium berghei; conditions: for Compound remaining in the circulation (plasma concentration): P. berghei-infected CD-1 mice
[14] = system: P. falciparum 3D7^HLH/BRD; assay: In vivo P. falciparum transmission-stage assay; design: species or system Plasmodium falciparum; conditions: huRBC NSG mice; single oral 12.5 mg kg^−1; 7 days after treatment
[15] = system: Salmonella typhimurium strains TA100, TA1535, TA98, TA1537 and Escherichia coli strain WP2uvrA; assay: Ames test; conditions: in the presence or absence of S9 mix
P. falciparum Dd2 [16] = format: cell-based, Plasmodium falciparum; conditions: Dd2 cultures, inocula 10^5 to 10^9, 20 nM (EC90), 60 days
[17] = IV (2.5) mg/kg, separate assay over 72 h

hERG channel, sequence (Q12809 whole entry): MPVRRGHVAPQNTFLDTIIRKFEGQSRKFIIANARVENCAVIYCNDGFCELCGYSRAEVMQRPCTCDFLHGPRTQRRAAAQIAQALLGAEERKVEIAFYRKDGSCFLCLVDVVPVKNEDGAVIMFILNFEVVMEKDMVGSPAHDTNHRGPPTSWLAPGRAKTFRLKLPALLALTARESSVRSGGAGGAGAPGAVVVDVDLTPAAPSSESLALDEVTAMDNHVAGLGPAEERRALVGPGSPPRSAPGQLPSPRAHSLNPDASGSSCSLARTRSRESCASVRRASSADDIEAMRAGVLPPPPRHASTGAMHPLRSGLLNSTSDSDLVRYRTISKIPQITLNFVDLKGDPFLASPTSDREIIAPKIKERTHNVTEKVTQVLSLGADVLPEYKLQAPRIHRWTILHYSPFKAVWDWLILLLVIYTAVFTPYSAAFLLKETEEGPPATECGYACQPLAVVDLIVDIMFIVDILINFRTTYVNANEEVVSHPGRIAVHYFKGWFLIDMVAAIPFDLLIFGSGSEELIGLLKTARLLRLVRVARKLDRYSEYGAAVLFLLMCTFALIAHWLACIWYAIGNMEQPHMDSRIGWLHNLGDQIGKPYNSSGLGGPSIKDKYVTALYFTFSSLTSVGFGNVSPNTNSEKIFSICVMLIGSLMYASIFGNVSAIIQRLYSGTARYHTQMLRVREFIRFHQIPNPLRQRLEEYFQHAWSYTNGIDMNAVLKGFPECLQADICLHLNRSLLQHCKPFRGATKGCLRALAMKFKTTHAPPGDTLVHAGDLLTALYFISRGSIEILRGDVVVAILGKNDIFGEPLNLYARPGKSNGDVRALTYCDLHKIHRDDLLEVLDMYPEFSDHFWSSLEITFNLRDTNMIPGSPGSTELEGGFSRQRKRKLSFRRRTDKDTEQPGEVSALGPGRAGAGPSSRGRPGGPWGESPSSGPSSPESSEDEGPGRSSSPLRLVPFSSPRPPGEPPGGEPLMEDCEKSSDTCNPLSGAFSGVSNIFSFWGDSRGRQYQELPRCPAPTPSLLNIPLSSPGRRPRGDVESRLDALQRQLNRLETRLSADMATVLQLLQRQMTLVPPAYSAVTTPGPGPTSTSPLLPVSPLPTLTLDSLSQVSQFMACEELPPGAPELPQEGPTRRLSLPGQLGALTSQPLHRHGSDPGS

COc1ccc(NC(=O)N2CCCCN3[C@H](CN(C)C)[C@H](c4ccc(C#Cc5ccccc5)cc4)[C@@H]3C2)cc1 [BRD7929]
EC50 (P. falciparum Dd2 [1]; read-out: Pf, Dd2 EC50, blood stage): 9 nM
EC50 (P. falciparum Dd2 [1]; read-out: PfDd2 EC50, asexual blood-stage parasites (Dd2), SAR table): 9 nM
EC90 (P. falciparum Dd2 [1]; strain Dd2): 20 nM
EC50 [2]: 160 nM
EC50 ([3]; read-out: EC50, standard membrane-feeding assay, direct (D), single drug concentration (10 µM) immediately before blood feeding): < 10000 nM
EC50 ([3]; read-out: EC50, standard membrane-feeding assay, indirect (ID), parasites treated 24 h before mosquito feeding): 270 nM
EC50 [4]: 340 nM
EC50 [5]: 162 nM
PBS solubility (Solubility assay in PBS): 15 µM
Mouse Plasma protein binding [6]: 99.9%
Mouse Clint [7]: 21 µL/min/mg
Human Clint [8]: 31 µL/min/mg
CC50 (HepG2 cell line): 9000 nM
IC50 (hERG channel): 2100 nM
AUC (estimated) ([9]; 25 mg kg^−1 single-dose cure, estimated from pharmacokinetic studies): 27.5 µM·h
CL ([9]; IV (2.5) mg/kg): 9.9 mL/min/kg
MRT0-inf ([9]; IV (2.5) mg/kg): 40.5 h
Vss ([9]; IV (2.5) mg/kg): 24 L/kg
AUC0-inf [9, 17]: 11.2 µM·h
CL [9, 17]: 7.1 mL/min/kg
MRT0-inf [9, 17]: 45 h
T1/2 [9, 17]: 32 h
Vss [9, 17]: 19 L/kg
AUC0-t ([9]; IV (2.5) mg/kg, separate assay, t = 72 h): 9 ^# µM*hr
AUC0-t ([9]; IV (2.5) mg/kg, t = 24 h): 3.5 ^¶ µM*hr
Cmax ([9]; PO (10) mg/kg): 540 nM
Tmax ([9]; PO (10) mg/kg): 8 h
F ([9]; PO (10) mg/kg, based on initial intravenous study at 24 h): 79.5 ^§ %
AUC0-t ([9]; PO (10) mg/kg, t = 24 h): 11 ^¶ µM*hr
AUC ([10]; 6.25 mg kg^−1 single oral dose): 15.7 µM·h
AUC ([10]; 12.5 mg kg^−1 single oral dose (single-dose cure)): 31.4 µM·h
AUC ([10]; 25 mg kg^−1 single oral dose): 62.8 µM·h
AUC ([10]; 50 mg kg^−1 single oral dose): 125.6 µM·h
AUC0-inf ([10]; PO (3) mg/kg): 7.2 µM·h
Cmax ([10]; PO (3) mg/kg): 210 nM
MRT0-inf ([10]; PO (3) mg/kg): 35.4 h
Tmax ([10]; PO (3) mg/kg): 12 h
AUC0-t ([10]; PO (3) mg/kg): 6.4 ^¶ µM*hr
AUC0-inf ([10]; PO (9) mg/kg): 22.6 µM·h
Cmax ([10]; PO (9) mg/kg): 600 nM
MRT0-inf ([10]; PO (9) mg/kg): 37.8 h
Tmax ([10]; PO (9) mg/kg): 12 h
AUC0-t ([10]; PO (9) mg/kg): 19.7 ^¶ µM*hr
Lowest single oral dose with no recrudescence ([11]; P. falciparum 3D7^HLH/BRD): 12.5 mg/kg
Rate of the loss of bioluminescence ([11]; single dose 6.25 mg kg^−1): slower
Change in parasite-associated bioluminescence ([11]; single dose 25 mg kg^−1 and 50 mg kg^−1): rapid decrease
Ct value, P. falciparum UCE qRT-PCR ([12]; blood 7 days after inoculation, 40 amplification cycles): 40
Blood-stage marker (P. falciparum UCE transcript) by qRT-PCR ([12]; blood 7 days after inoculation, single 10 mg kg^−1 oral dose): no amplification of the marker was detected; also recorded: not detected
Liver-stage-associated bioluminescence signal ([12]; huHep FRG knockout mice, single 10 mg kg^−1 oral dose 1 day after inoculation): No increase in bioluminescence intensity level; also recorded: no increase in bioluminescence signals
Oocysts in mosquito midguts ([13]; CD-1 mice, single oral 5 or 20 mg kg^−1, 2 days before mosquito feeding): No oocysts were detected
Compound remaining in the circulation (plasma concentration) ([13]; oral 25 mg kg^−1, 1 day after treatment): 896.5 ng/mL
Compound remaining in the circulation (plasma concentration) ([13]; oral 25 mg kg^−1, 4 days after treatment): 170.5 ng/mL
Compound remaining in the circulation (plasma concentration) ([13]; oral 25 mg kg^−1, 10 days after treatment): 8.6 ng/mL
Transmission ([13]; oral 1.25 mg kg^−1 and 0.31 mg kg^−1, 2 days before feeding mosquitoes): reduced transmission activity
Transmission ([13]; oral 5 mg kg^−1, 2 days before feeding mosquitoes): complete blocking of transmission
Oocysts in mosquito midguts ([13]; oral 25 mg kg^−1, blood feeding 1, 4 or 10 days after treatment): No oocysts were found
Transcription of asexual marker SBP1 (qRT-PCR) [14]: decreased to undetectable levels
Transcription of mature gametocyte marker Pfs25 (qRT-PCR) [14]: decreased to undetectable levels
Mutagenicity (Ames test) [15]: non-mutagenic
Recrudescence / resistance under constant drug pressure (P. falciparum Dd2 [16]): No recrudescence
